Test results published in article PMC5731459 (Science translational medicine, 2017).
In brackets after ≈: the same amount, converted by molar mass. Several values for one entry are separate records, joined by “and”; a condition that tells them apart may be missing. Equal entries are not always repeated. Where two headings read alike, the source gives them in different places.

Experiments:
[1] = test system: P. falciparum NF54 strain; assay: Erythrocytic IC50 speed and stage specificity assays; type: cell-based, Plasmodium falciparum
[2] = test system: P. falciparum (NF54 drug-sensitive strain); assay: [3H]-hypoxanthine incorporation assay, asexual blood-stage parasites; type: cell-based; details: Plasmodium falciparum, NF54, 72 h
[3] = test system: P. falciparum 3D7 strain; assay: In vitro parasite reduction ratio; type: cell-based, Plasmodium falciparum; details: 10× IC50
[4] = test system: P. berghei; assay: P. berghei mouse efficacy model; type: in vivo, Plasmodium berghei
[5] = test system: drug-sensitive 3D7 P. falciparum strain; assay: P. falciparum humanized SCID mouse efficacy model; type: in vivo, Plasmodium falciparum; details: once daily oral for four consecutive days
Summary of the method: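 Humanized SCID mice were infected with P. falciparum 3D7. From day 3 after infection, test compound was given orally once daily for 4 days, one mouse per dose level. Blood parasitemia was measured by flow cytometry and ED90 was read at day 7. Whole-blood drug levels were sampled 0–23 h after the first dose (LLOQ 1 ng/mL).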

[6] = test system: P. falciparum; assay: PKPD; type: in vivo, Plasmodium falciparum
Summary of the method: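 A direct-effect composite Emax PKPD model was fitted to humanized SCID mouse P. falciparum efficacy data, allowing for change in kill rate at higher doses. Inputs were modeled blood concentrations from individual-mouse whole-blood PK after once-daily oral dosing for 4 days. The model gave MIC, EC50/EC90 for kill rate and predicted parasitemia after 4 days.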

[7] = test system: P. falciparum late-stage gametocytes (stages IV and V); assay: Gametocyte viability assay; type: cell-based; details: Plasmodium falciparum, read-out: IC50, gametocyte viability (pLDH)
[8] = test system: P. falciparum early-stage (stages I to III) gametocytes expressing luciferase; assay: Gametocyte viability assay; type: cell-based, Plasmodium falciparum
[9] = test system: P. falciparum late-stage (stages IV and V) gametocytes expressing luciferase; assay: Gametocyte viability assay; type: cell-based, Plasmodium falciparum
[10] = test system: P. falciparum stage V gametocytes; assay: Male gamete formation; type: cell-based; details: Plasmodium falciparum, 24 h, read-out: potency, inhibition of exflagellation
[11] = test system: P. falciparum stage V gametocytes (oocysts in mosquito midgut); assay: Indirect standard membrane-feeding assay; type: cell-based; details: Plasmodium falciparum, 24 h, read-out: inhibition of oocyst formation (potency)
[12] = test system: P. falciparum stage V gametocytes (oocysts in mosquito midgut); assay: Direct standard membrane-feeding assay; type: cell-based; details: Plasmodium falciparum, read-out: inhibition of the formation of oocysts
[13] = test system: P. berghei; assay: Mouse-to-mouse transmission model; type: in vivo, Plasmodium berghei; details: 2 mg/kg oral; compared to 6.1 days in control mice
Summary of the method: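 Female TO mice (6–8 weeks) were infected i.p. with P. berghei clone 507cl1. On day 9, after exflagellation was confirmed, each received one 2 mg/kg oral gavage dose; controls were atovaquone 0.3 mg/kg and sulfadiazine 8.4 mg/kg i.p. Mosquitoes fed, then at day 21 bit naive mice for 20 min. Smears on days 4–10 set patency. Duplicates were combined by generalized linear mixed model against no-drug control.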

[14] = test system: P. cynomolgi liver-stage parasites; assay: P. cynomolgi liver-stage assay, IC99; type: cell-based, Plasmodium cynomolgi
[15] = Plasma concentrations in the prophylactic monkey study; type: in vivo, Macaca mulatta; details: po, 20 mg/kg
[16] = Plasma concentrations in the radical cure monkey study; type: in vivo, Macaca mulatta
[17] = Protein binding and blood-to-plasma partitioning; type: in vitro ADME
[18] = test system: P. berghei-infected HepG2 liver cells; assay: P. berghei liver-stage phenotyping in HepG2 cells; type: cell-based, Plasmodium berghei; details: 460 nM, 2 to 8 hours after infection
Summary of the method: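 Extracellular sporozoites were washed off at 2 h, then cells were exposed to 460 nM test compound or DMSO vehicle. Cells were fixed 8 h after invasion, immunolabeled and imaged by confocal microscopy.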

[19] = test system: P. falciparum Dd2 parasites; assay: microbe, parasite or virus in culture; type: cell-based; details: Plasmodium falciparum
[20] = test system: Dd2 multidrug-resistant parental line; assay: Cross-resistance test, parental line; type: cell-based; details: Plasmodium falciparum
[21] = test system: parasites bearing PfPI4K mutation H1484Y; assay: Cross-resistance test, transgenic PI4K-H1484Y line; type: cell-based; details: Plasmodium falciparum
[22] = test system: parasites bearing PfPI4K mutation S1320L; assay: Cross-resistance test, transgenic PI4K-S1320L line; type: cell-based; details: Plasmodium falciparum
[23] = target: T1, PfPI4K (Plasmodium falciparum, UniProt Q8I406); assay: Chemoproteomic competition binding, immobilized MMV666845 beads
[24] = target: T1, PfPI4K; assay: Chemoproteomic competition binding, Kinobeads
[25] = target: PI4KB (Q9UBF8) (Homo sapiens, UniProt Q9UBF8); assay: Chemoproteomic pull-down in K562 cell extract; type: binding
Sequence of PI4KB (Q9UBF8) (Q9UBF8 whole entry): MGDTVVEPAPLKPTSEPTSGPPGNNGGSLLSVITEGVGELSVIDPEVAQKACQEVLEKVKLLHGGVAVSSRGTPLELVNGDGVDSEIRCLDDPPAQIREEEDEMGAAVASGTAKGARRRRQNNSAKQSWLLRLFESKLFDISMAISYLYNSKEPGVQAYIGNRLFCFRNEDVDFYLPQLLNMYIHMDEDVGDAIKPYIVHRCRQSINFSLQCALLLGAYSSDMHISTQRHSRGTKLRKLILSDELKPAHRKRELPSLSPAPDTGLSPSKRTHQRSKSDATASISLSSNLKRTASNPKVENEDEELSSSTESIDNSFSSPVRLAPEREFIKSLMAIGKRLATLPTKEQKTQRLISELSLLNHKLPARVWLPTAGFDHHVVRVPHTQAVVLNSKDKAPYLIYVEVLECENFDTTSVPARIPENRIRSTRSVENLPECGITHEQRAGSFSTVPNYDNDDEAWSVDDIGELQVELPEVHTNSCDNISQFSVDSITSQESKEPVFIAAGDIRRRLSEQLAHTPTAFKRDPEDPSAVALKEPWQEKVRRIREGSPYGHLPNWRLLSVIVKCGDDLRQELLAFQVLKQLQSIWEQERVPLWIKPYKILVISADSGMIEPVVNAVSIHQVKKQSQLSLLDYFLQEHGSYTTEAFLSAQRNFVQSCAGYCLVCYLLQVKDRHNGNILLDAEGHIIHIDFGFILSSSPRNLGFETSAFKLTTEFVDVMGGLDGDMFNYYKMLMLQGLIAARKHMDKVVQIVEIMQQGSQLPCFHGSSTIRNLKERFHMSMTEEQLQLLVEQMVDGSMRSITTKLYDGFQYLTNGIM
Summary of the method: (§1)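 They were incubated 1 h at 4°C with K562 extract (5 mg) preincubated with test compound or buffer. Eluates were alkylated, separated by SDS gel and quantified by isobaric mass tagging LC-MS/MS.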

[26] = target: PI4KA (P42356) (Homo sapiens, UniProt P42356); assay: Chemoproteomic pull-down in K562 cell extract; type: binding
Sequence of PI4KA (P42356) (P42356 whole entry): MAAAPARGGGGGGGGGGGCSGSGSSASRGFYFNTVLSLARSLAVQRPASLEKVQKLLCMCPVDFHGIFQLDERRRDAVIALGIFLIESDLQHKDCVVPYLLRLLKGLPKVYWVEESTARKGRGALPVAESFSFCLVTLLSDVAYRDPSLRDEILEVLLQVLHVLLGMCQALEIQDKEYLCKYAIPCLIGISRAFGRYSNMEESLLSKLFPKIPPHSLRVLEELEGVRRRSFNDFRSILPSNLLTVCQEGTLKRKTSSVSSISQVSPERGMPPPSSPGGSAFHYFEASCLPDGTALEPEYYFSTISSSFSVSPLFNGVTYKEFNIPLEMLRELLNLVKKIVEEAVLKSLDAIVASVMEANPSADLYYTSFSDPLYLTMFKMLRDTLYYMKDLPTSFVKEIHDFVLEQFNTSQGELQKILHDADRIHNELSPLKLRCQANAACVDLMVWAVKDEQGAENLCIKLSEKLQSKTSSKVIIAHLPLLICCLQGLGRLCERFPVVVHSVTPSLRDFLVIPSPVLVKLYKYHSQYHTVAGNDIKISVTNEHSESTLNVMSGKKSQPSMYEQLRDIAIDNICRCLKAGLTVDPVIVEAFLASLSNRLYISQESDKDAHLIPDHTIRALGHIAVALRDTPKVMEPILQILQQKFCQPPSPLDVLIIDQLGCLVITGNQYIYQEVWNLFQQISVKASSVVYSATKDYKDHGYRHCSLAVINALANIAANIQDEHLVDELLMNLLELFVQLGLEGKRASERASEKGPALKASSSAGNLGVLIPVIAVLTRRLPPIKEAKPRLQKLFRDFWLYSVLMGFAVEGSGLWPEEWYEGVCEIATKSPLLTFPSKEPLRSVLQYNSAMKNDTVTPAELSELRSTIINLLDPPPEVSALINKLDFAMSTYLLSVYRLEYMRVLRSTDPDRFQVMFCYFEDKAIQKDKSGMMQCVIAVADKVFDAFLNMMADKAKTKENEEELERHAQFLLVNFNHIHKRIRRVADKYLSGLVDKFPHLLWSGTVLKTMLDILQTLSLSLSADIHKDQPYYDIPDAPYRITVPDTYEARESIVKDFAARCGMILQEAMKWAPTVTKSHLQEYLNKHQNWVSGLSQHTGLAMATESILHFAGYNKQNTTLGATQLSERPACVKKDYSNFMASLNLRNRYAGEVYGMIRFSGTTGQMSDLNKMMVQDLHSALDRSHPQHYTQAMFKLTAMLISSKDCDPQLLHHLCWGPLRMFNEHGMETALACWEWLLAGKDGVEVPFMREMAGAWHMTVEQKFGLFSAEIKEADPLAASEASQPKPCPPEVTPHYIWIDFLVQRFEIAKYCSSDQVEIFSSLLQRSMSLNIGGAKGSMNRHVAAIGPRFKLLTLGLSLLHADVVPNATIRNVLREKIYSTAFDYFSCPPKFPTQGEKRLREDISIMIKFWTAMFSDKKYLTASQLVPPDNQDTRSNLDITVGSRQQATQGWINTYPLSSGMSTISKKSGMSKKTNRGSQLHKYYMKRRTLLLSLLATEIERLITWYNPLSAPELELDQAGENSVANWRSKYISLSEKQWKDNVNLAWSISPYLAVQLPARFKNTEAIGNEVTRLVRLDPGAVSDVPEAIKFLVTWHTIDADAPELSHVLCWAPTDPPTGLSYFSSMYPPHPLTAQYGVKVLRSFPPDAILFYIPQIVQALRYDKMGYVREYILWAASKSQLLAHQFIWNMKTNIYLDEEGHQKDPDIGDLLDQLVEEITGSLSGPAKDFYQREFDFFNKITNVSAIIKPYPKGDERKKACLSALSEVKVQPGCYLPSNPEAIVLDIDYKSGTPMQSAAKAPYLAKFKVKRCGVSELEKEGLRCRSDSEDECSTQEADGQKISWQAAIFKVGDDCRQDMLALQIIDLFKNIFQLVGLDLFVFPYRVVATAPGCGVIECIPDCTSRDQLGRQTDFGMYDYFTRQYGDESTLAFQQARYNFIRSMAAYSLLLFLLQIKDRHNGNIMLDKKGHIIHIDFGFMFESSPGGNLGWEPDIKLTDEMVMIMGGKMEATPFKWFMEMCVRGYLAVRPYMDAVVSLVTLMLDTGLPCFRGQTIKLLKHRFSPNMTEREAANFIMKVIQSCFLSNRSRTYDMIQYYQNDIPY
Summary of the method: as §1

[27] = target: ATM (Q13315) (Homo sapiens, UniProt Q13315); assay: Chemoproteomic pull-down in K562 cell extract; type: binding
Summary of the method: as §1

[28] = target: TNIK (Q9UKE5) (Homo sapiens, UniProt Q9UKE5); assay: Chemoproteomic pull-down in K562 cell extract; type: binding
Sequence of TNIK (Q9UKE5) (Q9UKE5 whole entry): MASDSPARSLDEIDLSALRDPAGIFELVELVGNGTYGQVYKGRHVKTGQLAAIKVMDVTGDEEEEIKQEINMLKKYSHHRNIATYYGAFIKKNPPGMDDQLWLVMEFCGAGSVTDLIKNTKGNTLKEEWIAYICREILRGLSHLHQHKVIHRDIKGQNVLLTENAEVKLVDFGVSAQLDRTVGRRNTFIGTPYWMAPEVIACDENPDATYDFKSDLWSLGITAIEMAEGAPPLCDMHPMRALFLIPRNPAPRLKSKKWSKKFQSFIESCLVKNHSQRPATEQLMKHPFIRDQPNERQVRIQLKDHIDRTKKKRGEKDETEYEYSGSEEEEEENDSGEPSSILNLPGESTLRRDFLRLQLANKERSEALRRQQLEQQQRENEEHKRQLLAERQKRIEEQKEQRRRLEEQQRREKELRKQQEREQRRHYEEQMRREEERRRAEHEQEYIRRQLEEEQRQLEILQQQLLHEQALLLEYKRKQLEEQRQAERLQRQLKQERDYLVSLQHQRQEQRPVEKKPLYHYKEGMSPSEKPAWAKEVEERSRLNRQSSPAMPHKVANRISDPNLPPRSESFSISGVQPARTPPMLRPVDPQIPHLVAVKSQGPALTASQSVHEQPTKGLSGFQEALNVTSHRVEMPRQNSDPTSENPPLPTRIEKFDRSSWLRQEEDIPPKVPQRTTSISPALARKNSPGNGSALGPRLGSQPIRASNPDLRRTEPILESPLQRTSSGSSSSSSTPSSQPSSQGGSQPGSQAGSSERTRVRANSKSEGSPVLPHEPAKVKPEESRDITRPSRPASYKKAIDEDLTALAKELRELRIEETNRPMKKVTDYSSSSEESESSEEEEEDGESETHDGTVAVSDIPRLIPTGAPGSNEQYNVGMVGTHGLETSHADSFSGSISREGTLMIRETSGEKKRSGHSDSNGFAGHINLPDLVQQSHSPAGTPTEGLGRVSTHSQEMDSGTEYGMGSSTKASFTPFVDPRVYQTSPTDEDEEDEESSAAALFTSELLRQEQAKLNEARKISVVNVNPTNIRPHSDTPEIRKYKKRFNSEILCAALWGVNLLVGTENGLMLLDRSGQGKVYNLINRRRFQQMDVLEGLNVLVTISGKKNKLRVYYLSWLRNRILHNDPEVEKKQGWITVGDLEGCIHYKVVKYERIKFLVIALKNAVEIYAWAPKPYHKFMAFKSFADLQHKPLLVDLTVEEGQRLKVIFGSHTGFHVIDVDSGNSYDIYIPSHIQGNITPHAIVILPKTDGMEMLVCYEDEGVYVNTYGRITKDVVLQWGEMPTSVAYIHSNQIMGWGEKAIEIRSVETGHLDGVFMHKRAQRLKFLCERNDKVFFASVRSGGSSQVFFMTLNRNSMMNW
Summary of the method: as §1

[29] = Allometric scaling to human pharmacokinetics and dose
[30] = rats; cited from earlier work
[31] = pH 6.5; cited from earlier work
[32] = in vivo; details: male (mice, rats), female (monkeys, dogs), Swiss outbred (mice), Sprague Dawley (rats), beagle (dogs), mouse, rat, dog, cynomolgus monkey, iv
[33] = test system: P. cynomolgi; assay: Radical cure study in P. cynomolgi-infected rhesus macaques; details: 20 mg/kg oral daily for 5 days, Cmax 5697 ng/ml
[34] = Plasmodium falciparum, read-out: IC50, gametocyte viability (luciferase)

Which “IC50 fold higher at 24-hour compared to 72-hour time point” value ([1]; unsynchronized culture) does the source give for CCc1nc(N)nc(N)c1-c1ccc(Cl)cc1 [pyrimethamine, reference compound] here?
Its value is 7.8 fold.

For CS(=O)(=O)c1ccc(-c2cnc(N)c(-c3ccc(C(F)(F)F)nc3)c2)cc1 [MMV390048], which IC90 [2] is on record?
The IC90 was 40 nM.

What about the lag phase [3] of the same compound?
The lag phase was 24 h.

And the blood-stage specificity profile [1]?
Its blood-stage specificity profile is “highest activity against the young schizont stage”.

What about the ED50 ([4]; Plasmodium berghei, in Mus musculus, po, 72 h) of the same compound?
Its ED50 is 0.57 mg/kg.

What about the ED90 ([4]; four oral administrations (4, 24, 48, 72 hours after infection), measured at 96 hours) of the same compound?
The ED90 was 1.1 mg/kg.

And the “in vivo parasite clearance rate” value ([4]; single oral dose 100 mg/kg)?
Its value is “intermediate”.

What about the “ED90 at day 7” value [5] of the same compound?
Its value is 0.57 mg/kg.

What about the “parasitemia at the end of 4 days” value ([6]; dose of 1 mg/kg (highest predicted kill rate)) of the same compound?
Its value is < 0.01%.

And the “MIC to inhibit growth” value ([6]; modeled blood concentration)?
Its value is 0.071 µg/mL (≈ 0.18 µM).

And the IC50 [7]?
The IC50 was 285 nM.

And the IC50 [8, 34]?
The IC50 was 214 nM.

And the “clearance rate (slope)” value ([8]; stage I to III, at IC50 concentration over 3 days)?
The value was −6.09.

And the “late-stage gametocytes killed faster than early-stage” value [9]?
The value was 2.5 times.

And the IC50 [9, 34]?
The IC50 was 140 nM.

What about the “rate of onset of action” value ([9]; luciferase-expressing gametocytes) of the same compound?
The value was 24 h.

And the “clearance rate (slope)” value ([9]; stage IV and V, at IC50 concentration over 3 days)?
The value was −15.49.

And the IC50 [10]?
The IC50 was 90 nM.

What about the IC50 [11] of the same compound?
The IC50 was 111 nM.

What about the inhibition at 1000 µM [12] of the same compound?
The inhibition at 1000 µM was < 25%.

And the “Prepatency (±SEM)” value [13]?
The value was 6.8 days (±0.28).

And the “liver-stage IC99 (in vitro)” value [14]?
Its value is 90 nM.

What about the “in vivo IC99 (estimated)” value ([14]; in vitro IC99 corrected for AlbuMAX binding and plasma protein binding) of the same compound?
Its value is 353 ± 32 nM and 138 ± 13 ng/ml.

What about the Cmax [15] of the same compound?
The Cmax was 1980 ng/mL.

And the half-life [15]?
The half-life was ~30 h.

And the “time plasma concentration above liver-stage IC99” value ([16]; 20 mg/kg oral daily for 5 days)?
The value was 15.8 days.

And the Cmax ([16]; monkey, plasma, po, 20 mg/kg)?
Its Cmax is 5700 ng/mL.

What about the “time plasma concentration above blood-stage MIC” value ([16]; rhesus macaque (Macaca mulatta), in vivo) of the same compound?
The value was 20 days.

And the “serum albumin (AlbuMAX) binding” value [17]?
Its value is 54%.

And the fraction unbound ([17]; plasma, protein binding, used for MIC correction)?
The fraction unbound was 0.139.

And the “localization of parasitophorous vacuole membrane protein UIS4” value [18]?
The value was “mislocalization”.

What about the IC50 ([19]; DD2) of the same compound?
Its IC50 is 16 nM.

And the IC50 ([19]; DD2, read-out: IC50 of resistant clones)?
The IC50 was 70 to 90 nM.

And the IC50 [20]?
Its IC50 is 22.7 nM.

What about the IC50 [21] of the same compound?
Its IC50 is 62.8 nM.

What about the IC50 [22] of the same compound?
The IC50 was 57.7 nM.

What about the Kd [23] of the same compound?
The Kd was 300 nM.

And the “effect of excess free compound on capture of P. falciparum PI4K by the beads” value ([23]; excess compound (10 µM for MMV390048))?
Its value is “competitively inhibited”.

And the Kd [24]?
The Kd was 100 nM.

What about the binding [25] of the same compound?
The binding was “did not observe any binding”.

What about the binding [26] of the same compound?
The binding was “did not observe any binding”.

What about the binding affinity [27] of the same compound?
The binding affinity was “low binding affinity”.

And the binding affinity [28]?
The binding affinity was “low binding affinity”.

What about the “predicted elimination half-life in humans” value [29] of the same compound?
Its value is “about 90 hours”.

And the “predicted plasma clearance in humans” value [29]?
The value was 0.02 liter/hour per kg.

What about the “predicted volume of distribution in humans” value [29] of the same compound?
Its value is 2.8 L/kg.

And the absorption [30]?
The absorption was “well absorbed”.

And the kinetic solubility [31]?
The kinetic solubility was “not optimal”.

What about the Vd [32] of the same compound?
The Vd was 1.3 to 3 L/kg.

And the clearance [32]?
Its clearance is 0.6 to 6.5 mL/min/kg.

And the observed toxicity [33]?
The observed toxicity was “without any observed toxicity”.

With C[C@H]1[C@@H](O)O[C@@H]2O[C@@]3(C)CC[C@H]4[C@H](C)CC[C@@H]1[C@@]24OO3 [dihydroartemisinin, reference compound] as the compound, how does the IC50 [7] read?
Its IC50 is 12 nM.
